Laboratory results as given in ChEMBL document CHEMBL3734686, “Synthesis, Photophysical Properties, and Biological Evaluation of trans-Bisthioglycosylated Tetrakis(fluorophenyl)chlorin for Photodynamic Therapy” (J Med Chem, 2015).
Activity calls are given as the source filed them.

Key:
[1] = Drug uptake in BALB/c mouse large intestine implanted with mouse 4T1 cells assessed per gram of tissue at 0.18 mg/kg, ip after 6 hrs by HPLC-based fluorescence analysis; type: ADME, organism-based; conditions: in vivo
Method in brief: (§1)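 Female BALB/c mice bearing 4T1 thigh tumours received an i.p. dose in ethanol/PEG400/H2O (2/3/5) with 0.1% DMSO, or in saline, and were kept dark until killed. Tissues were weighed (100 mg), homogenised in CH3OH/DMSO/H2O (32/8/1) and centrifuged twice at 2300×g at 4°C. Supernatants were analysed by HPLC with fluorescence detection (λex 404/λem 654 nm or λex 400/λem 666 nm). n = 3 per time point.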

4T1 [2] = assay: Drug uptake in mouse 4T1 cells implanted in BALB/c mouse assessed per gram of tissue at 0.18 mg/kg, ip after 72 hrs by HPLC-based fluorescence analysis; type: ADME, organism-based; conditions: in vivo
Method in brief: (§2)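 Female BALB/c mice with 4T1 cells (1 × 10^6 in HBSS) implanted in left rear thigh; single i.p. dose, 7 in ethanol/PEG400/H2O (2/3/5) with 0.1% DMSO, mono-L-aspartyl chlorin e6 in saline; kept dark until sacrifice. Tissues washed, frozen, homogenized in CH3OH/DMSO/H2O (32/8/1), centrifuged 2300×g; supernatant analysed by HPLC with fluorescence detection; three animals per time point.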

4T1 [3] = assay: Drug uptake in mouse 4T1 cells implanted in BALB/c mouse assessed per gram of tissue at 0.18 mg/kg, ip after 24 hrs by HPLC-based fluorescence analysis; type: ADME, organism-based; conditions: in vivo; method in brief: as §2
Lung [4] = assay: Drug uptake in BALB/c mouse lung implanted with mouse 4T1 cells assessed per gram of tissue at 0.18 mg/kg, ip after 48 hrs by HPLC-based fluorescence analysis; type: ADME, organism-based; conditions: in vivo; method in brief: as §1
Muscle tissue = assay: Drug uptake in BALB/c mouse muscle implanted with mouse 4T1 cells assessed per gram of tissue at 0.18 mg/kg, ip after 24 hrs by HPLC-based fluorescence analysis; type: ADME, organism-based; conditions: in vivo; method in brief: as §1
4T1 [5] = assay: Drug uptake in mouse 4T1 cells implanted in BALB/c mouse assessed per gram of tissue at 0.18 mg/kg, ip after 6 hrs by HPLC-based fluorescence analysis; type: ADME, organism-based; conditions: in vivo; method in brief: as §2
Kidney = assay: Drug uptake in BALB/c mouse kidney implanted with mouse 4T1 cells assessed per gram of tissue at 0.18 mg/kg, ip after 24 hrs by HPLC-based fluorescence analysis; type: ADME, organism-based; conditions: in vivo; method in brief: as §1
4T1 [6] = assay: Drug uptake in mouse 4T1 cells implanted in BALB/c mouse assessed per gram of tissue at 0.18 mg/kg, ip after 12 hrs by HPLC-based fluorescence analysis; type: ADME, organism-based; conditions: in vivo; method in brief: as §2
Plasma = assay: Drug uptake in BALB/c mouse plasma implanted with mouse 4T1 cells at 0.045 mg/kg, ip after 1 to 24 hrs by HPLC analysis; type: ADME, organism-based; conditions: in vivo
[7] = Ratio of drug level in tumor to skin in BALB/c mouse implanted with mouse 4T1 cells ip after 24 hrs; conditions: in vivo
4T1 [8] = assay: Antiangiogenic activity against mouse 4T1 cells implanted in BALB/c mouse at 0.045 mg/kg, ip administered for 48 hrs followed by irradiation at 48 J/cm2 measured after 6 days by hematoxylin/eosin-staining based microscopic analysis; type: functional, organism-based
Method in brief: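 4T1 cells (1 × 10^6 in HBSS) were implanted in the left rear thigh of female BALB/c mice. At 48 h after i.p. dosing at 31.25 nmol·kg−1 in ethanol/PEG400/H2O (2/3/5) with 0.1% DMSO, the tumour was irradiated with a 100-W halogen lamp (λ > 500 nm, 48 J·cm−2). Skin with tumour was taken 6 days later, fixed in 4% paraformaldehyde, paraffin-embedded, cut into 7-µm sections, H&E-stained and examined by light microscopy.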

4T1 [9] = assay: Drug uptake in mouse 4T1 cells implanted in BALB/c mouse assessed per gram of tissue at 0.18 mg/kg, ip after 48 hrs by HPLC-based fluorescence analysis; type: ADME, organism-based; conditions: in vivo; method in brief: as §2
[10] = Drug uptake in BALB/c mouse large intestine implanted with mouse 4T1 cells assessed per gram of tissue at 0.18 mg/kg, ip after 24 hrs by HPLC-based fluorescence analysis; type: ADME, organism-based; conditions: in vivo; method in brief: as §1
Stomach [11] = assay: Drug uptake in BALB/c mouse stomach implanted with mouse 4T1 cells assessed per gram of tissue at 0.18 mg/kg, ip after 24 hrs by HPLC-based fluorescence analysis; type: ADME, organism-based; conditions: in vivo; method in brief: as §2
HeLa = assay: Photocytotoxicity against human HeLa cells assessed as cell survival preincubated for 24 hrs followed by irradiation at 16 J/cm2 measured at 24 hrs by WST-8 assay; type: functional, cell-based; conditions: light or radiation study
Method in brief: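 Cells (5 × 10^3/well) in DMEM with 10% FCS, 24 h at 37°C, 5% CO2; photosensitizer 1–50000 nM (1% DMSO final) for 24 h, washed, fresh medium. Irradiated with 100-W halogen lamp through λ>500 nm or λ>600 nm cutoff filter to 16 J·cm−2; WST-8 absorbance at 450 nm 24 h later, survival normalized to no-drug wells.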

4T1 [12] = assay: Induction of necrosis in mouse 4T1 cells implanted in BALB/c mouse at 5 mg/kg, ip irradiated at 48 J/cm2 measured at 1 day post PDT by […]-based fluorescence microscopic analysis; type: functional, organism-based; conditions: 0.18 mg/kg, in the assay text read “0.18 mg/kg” for “5 mg/kg”
Method in brief: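 Skin-plus-tumor slides from 4T1-bearing mice 1 day after PDT; proteinase K treatment, then dual apoptosis/necrosis detection reagent at room temperature in dark, washed in PBS, examined by fluorescence microscopy.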

Lung [13] = assay: Drug uptake in BALB/c mouse lung implanted with mouse 4T1 cells assessed per gram of tissue at 0.18 mg/kg, ip after 72 hrs by HPLC-based fluorescence analysis; type: ADME, organism-based; conditions: in vivo; method in brief: as §1
Stomach [14] = assay: Drug uptake in BALB/c mouse stomach implanted with mouse 4T1 cells assessed per gram of tissue at 0.18 mg/kg, ip after 48 hrs by HPLC-based fluorescence analysis; type: ADME, organism-based; conditions: in vivo; method in brief: as §2
[15] = Drug uptake in mitochondria of human Hela cells at 0.5 uM preincubated for 24 hrs followed by MitoTracker Green FM addition for 30 mins by CSLM analysis; type: ADME; conditions: 0.5 h
Method in brief: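 HeLa cells (1 × 10^4) plated 24 h, incubated 24 h with 0.5 µM final photosensitizer (1% DMSO), washed, stained 30 min with 250 nM MitoTracker Green FM in HBSS at 37°C, fixed in 4% paraformaldehyde. Confocal imaging: red λex 488/λem 650 nm; green λex 488/λem 505–530 nm.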

Liver = assay: Drug uptake in BALB/c mouse liver implanted with mouse 4T1 cells assessed per gram of tissue at 0.18 mg/kg, ip after 24 hrs by HPLC-based fluorescence analysis; type: ADME, organism-based; conditions: in vivo; method in brief: as §1
4T1 [16] = assay: Antitumor activity against mouse 4T1 cells implanted in BALB/c mouse at 0.045 mg/kg, ip assessed as tumor growth inhibition administered for 48 hrs followed by irradiation at 40 mW/cm2 measured after 7 days; type: functional, organism-based
Method in brief: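 Female BALB/c mice carried 4T1 thigh tumours (1 × 10^6 cells) of 50–60 mm3. They were dosed i.p. at 250–31.25 nmol·kg−1 in ethanol/PEG400/H2O (2/3/5) containing 0.1% DMSO and kept dark. At 48 h the tumour was irradiated with a 100-W halogen lamp at 40 mW·cm−2 for 20.1 min. Tumour size was measured daily by caliper as length × width²/2 and normalised to day 0.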

For CN1CC2C3=N/C(=C(/c4c(F)c(F)c(S[C@@H]5O[C@H](CO)[C@@H](O)[C@H](O)[C@H]5O)c(F)c4F)C4=N/C(=C(/c5c(F)c(F)c(F)c(F)c5F)c5ccc([nH]5)/C(c5c(F)c(F)c(S[C@@H]6O[C@H](CO)[C@@H](O)[C@H](O)[C@H]6O)c(F)c5F)=C5/C=CC(=N5)C3c3c(F)c(F)c(F)c(F)c3F)C=C4)C2C1 (stereo partly specified), the Drug uptake [1] was 80 ng, the Drug uptake (4T1 [2]) was 1.8 ng/g and the Drug uptake (4T1 [3]) was 3 ng. It also gave a Drug uptake (Lung [4]) of 11 ng, a Drug uptake (Muscle tissue) of 1.2 ng and a Drug uptake (4T1 [5]) of 5 ng. For the same compound, the Drug uptake (Kidney) was 18 ng, the Drug uptake (4T1 [6]) was 4 ng/g and the Drug uptake (Plasma) was “Active”. For the same compound, the Ratio [7] was 60, the Activity (4T1 [8]) was “Active” and the Drug uptake (4T1 [9]) was 1.4 ng/g. The Drug uptake [10] was 60 ng/g, the Drug uptake (Stomach [11]) was 31 ng/g and the EC50 (HeLa) was 0.5 nM. For the same compound, the Activity (4T1 [12]) was “Active”, the Drug uptake (Lung [13]) was 7 ng/g and the Drug uptake (Stomach [14]) was 6 ng. The Drug uptake [15] was “Active”, the Drug uptake (Liver) was 60 ng and the Activity (4T1 [16]) was “Active”.
